Results published in ChEMBL document CHEMBL3525931, “Stereoselective interaction of pantoprazole with ABCG2. II. In vitro flux analysis” (Drug Metab Dispos, 2012).

How the values were obtained:
[1] = Asymmetry efflux ratio in MDCK2 cells assessed as drug transport ratio at 200 uM after 0.5 to 1 hrs by HPLC method; assay type: ADME, cell-based, Canis lupus familiaris, MDCK-II; settings: dog, MDCK
Method in brief: (§1)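 Mock (empty pcDNA3.1) or rat Abcg2/human ABCG2-transfected MDCKII, G418-selected, seeded on 3.0-μm Transwell filters at 1.0×10^6 cells/well, grown 4 days to TEER >200 Ω·cm². Single isomer loaded apical or basolateral in serum-free Opti-MEM I with 0.2 μCi/ml [3H]mannitol, 37°C 5% CO2. Receiver sampled at 0.5 and 1 h. Quantified by HPLC-UV 290 nm. Permeability = initial rate/(area × donor concentration). Efflux ratio = B→A rate / A→B rate. n = 3, mean ± S.D.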

[2] = biological target: T1, Broad substrate specificity ATP-binding cassette transporter ABCG2 (Rattus norvegicus, UniProt Q80W57); assay: Observed permeability in MDCK2 cells expressing rat ABCG2 assessed as ABCG2-mediated apical to basolateral transport at 30 uM after 0.5 to 1 hrs by HPLC method; assay type: ADME, cell-based; settings: mdck-ii; method in brief: as §1
T1 sequence (Q80W57 whole entry): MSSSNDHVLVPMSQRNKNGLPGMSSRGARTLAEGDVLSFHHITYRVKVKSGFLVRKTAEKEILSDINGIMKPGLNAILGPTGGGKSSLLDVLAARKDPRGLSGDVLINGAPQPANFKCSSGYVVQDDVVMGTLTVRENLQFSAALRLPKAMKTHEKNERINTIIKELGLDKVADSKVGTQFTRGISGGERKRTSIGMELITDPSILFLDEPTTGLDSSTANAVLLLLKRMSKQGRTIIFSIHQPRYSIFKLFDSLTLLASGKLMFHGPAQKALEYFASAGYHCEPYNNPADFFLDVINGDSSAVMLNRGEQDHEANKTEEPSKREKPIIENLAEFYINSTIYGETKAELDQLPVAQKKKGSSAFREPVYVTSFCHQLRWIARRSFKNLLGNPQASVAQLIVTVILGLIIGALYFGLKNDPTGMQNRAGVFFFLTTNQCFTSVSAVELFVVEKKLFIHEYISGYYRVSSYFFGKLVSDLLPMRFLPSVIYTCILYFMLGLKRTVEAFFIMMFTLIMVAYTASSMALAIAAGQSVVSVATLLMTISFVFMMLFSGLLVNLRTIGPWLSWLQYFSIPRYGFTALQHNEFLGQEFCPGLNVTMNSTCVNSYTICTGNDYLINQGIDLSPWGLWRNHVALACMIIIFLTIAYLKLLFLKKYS

[3] = Observed permeability in MDCK2 cells assessed as basolateral to apical transport at 3 uM after 0.5 to 1 hrs by HPLC method; assay type: ADME, cell-based, Canis lupus familiaris; settings: dog, mdck-ii; method in brief: as §1
[4] = biological target: T1, Broad substrate specificity ATP-binding cassette transporter ABCG2; assay: Observed permeability in MDCK2 cells expressing rat ABCG2 assessed as ABCG2-mediated basolateral to apical transport at 3 uM after 0.5 to 1 hrs by HPLC method; assay type: ADME, cell-based; settings: mdck-ii; method in brief: as §1
[5] = Observed permeability in MDCK2 cells assessed as apical to basolateral transport at 200 uM after 0.5 to 1 hrs by HPLC method; assay type: ADME, cell-based, Canis lupus familiaris; settings: dog, mdck-ii; method in brief: as §1
[6] = biological target: T2, ABCG2 (Homo sapiens, UniProt Q9UNQ0); assay: Asymmetry efflux ratio in MDCK2 cells expressing human ABCG2 assessed as ABCG2-mediated drug transport ratio at 10 uM after 0.5 to 1 hrs by HPLC method; assay type: ADME, cell-based; method in brief: as §1
T2 sequence (Q9UNQ0 whole entry): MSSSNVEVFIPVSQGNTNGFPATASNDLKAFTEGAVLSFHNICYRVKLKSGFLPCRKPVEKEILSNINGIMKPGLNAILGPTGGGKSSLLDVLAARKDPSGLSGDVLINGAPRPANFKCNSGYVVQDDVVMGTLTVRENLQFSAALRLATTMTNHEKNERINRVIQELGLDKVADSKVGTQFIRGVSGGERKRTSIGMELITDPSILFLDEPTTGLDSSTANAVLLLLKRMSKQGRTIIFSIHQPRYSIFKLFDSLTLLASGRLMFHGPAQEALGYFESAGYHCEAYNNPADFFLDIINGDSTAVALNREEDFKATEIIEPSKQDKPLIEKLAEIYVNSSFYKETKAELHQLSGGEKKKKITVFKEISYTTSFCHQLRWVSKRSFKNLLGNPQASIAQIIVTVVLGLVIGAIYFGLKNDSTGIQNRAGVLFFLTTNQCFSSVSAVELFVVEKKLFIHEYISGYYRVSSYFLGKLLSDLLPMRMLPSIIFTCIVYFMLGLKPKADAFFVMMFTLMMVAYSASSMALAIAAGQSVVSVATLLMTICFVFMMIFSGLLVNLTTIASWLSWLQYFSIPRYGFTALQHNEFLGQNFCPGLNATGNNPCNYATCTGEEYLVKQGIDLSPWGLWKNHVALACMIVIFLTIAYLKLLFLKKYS

[7] = biological target: T2, ABCG2; assay: Asymmetry efflux ratio in MDCK2 cells expressing human ABCG2 assessed as ABCG2-mediated drug transport ratio at 3 uM after 0.5 to 1 hrs by HPLC method; assay type: ADME, cell-based; method in brief: as §1
[8] = Observed permeability in MDCK2 cells assessed as basolateral to apical transport at 10 uM after 0.5 to 1 hrs by HPLC method; assay type: ADME, cell-based, Canis lupus familiaris; settings: dog, mdck-ii; method in brief: as §1
[9] = biological target: T3, ABCG2 (Rattus norvegicus, UniProt Q80W57); assay: Asymmetry efflux ratio in MDCK2 cells expressing rat ABCG2 assessed as ABCG2-mediated drug transport ratio at 30 uM after 0.5 to 1 hrs by HPLC method; assay type: ADME, cell-based; method in brief: as §1
T3 sequence (Q80W57 whole entry): T1 sequence (Q80W57 whole entry)

[10] = Observed permeability in MDCK2 cells assessed as apical to basolateral transport at 3 to 200 uM after 0.5 to 1 hrs by HPLC method; assay type: ADME, cell-based, Canis lupus familiaris; settings: dog, mdck-ii; method in brief: as §1
[11] = biological target: T4, Broad substrate specificity ATP-binding cassette transporter ABCG2 (Homo sapiens, UniProt Q9UNQ0); assay: Observed permeability in MDCK2 cells expressing human ABCG2 assessed as ABCG2-mediated basolateral to apical transport at 10 uM after 0.5 to 1 hrs by HPLC method; assay type: ADME, cell-based; settings: mdck-ii; method in brief: as §1
T4 sequence (Q9UNQ0 whole entry): T2 sequence (Q9UNQ0 whole entry)

[12] = Asymmetry efflux ratio in MDCK2 cells assessed as drug transport ratio at 3 uM after 0.5 to 1 hrs by HPLC method; assay type: ADME, cell-based, Canis lupus familiaris, MDCK-II; settings: dog, MDCK; method in brief: as §1
[13] = biological target: T1, Broad substrate specificity ATP-binding cassette transporter ABCG2; assay: Observed permeability in MDCK2 cells expressing rat ABCG2 assessed as ABCG2-mediated apical to basolateral transport at 50 uM after 0.5 to 1 hrs by HPLC method; assay type: ADME, cell-based; settings: mdck-ii; method in brief: as §1
[14] = biological target: T1, Broad substrate specificity ATP-binding cassette transporter ABCG2; assay: Observed permeability in MDCK2 cells expressing rat ABCG2 assessed as ABCG2-mediated basolateral to apical transport at 200 uM after 0.5 to 1 hrs by HPLC method; assay type: ADME, cell-based; settings: mdck-ii; method in brief: as §1
[15] = biological target: T3, ABCG2; assay: Asymmetry efflux ratio in MDCK2 cells expressing rat ABCG2 assessed as ABCG2-mediated drug transport ratio at 200 uM after 0.5 to 1 hrs by HPLC method; assay type: ADME, cell-based; method in brief: as §1
[16] = biological target: T3, ABCG2; assay: Asymmetry efflux ratio in MDCK2 cells expressing rat ABCG2 assessed as ABCG2-mediated drug transport ratio at 10 uM after 0.5 to 1 hrs by HPLC method; assay type: ADME, cell-based; method in brief: as §1
[17] = Observed permeability in MDCK2 cells assessed as apical to basolateral transport at 10 uM after 0.5 to 1 hrs by HPLC method; assay type: ADME, cell-based, Canis lupus familiaris; settings: dog, mdck-ii; method in brief: as §1
[18] = biological target: T1, Broad substrate specificity ATP-binding cassette transporter ABCG2; assay: Observed permeability in MDCK2 cells expressing rat ABCG2 assessed as ABCG2-mediated basolateral to apical transport at 10 uM after 0.5 to 1 hrs by HPLC method; assay type: ADME, cell-based; settings: mdck-ii; method in brief: as §1

Row | SMILES | efflux ratio at 200 µM [1] | Papp [2] | Papp [3] | Papp [4] | Papp [5] | efflux ratio at 10 µM [6] | efflux ratio at 3 µM [7] | Papp [8] | efflux ratio at 30 µM [9] | Papp [10] | Papp [11] | efflux ratio at 3 µM [12] | Papp [13] | Papp [14] | efflux ratio at 200 µM [15] | efflux ratio at 10 µM [16] | Papp [17] | Papp [18]
1 | COc1ccnc(C[S@@+]([O-])c2nc3cc(OC(F)F)ccc3[nH]2)c1OC | 0.98 | 33.5 uL/hr/cm2 | 117 uL/hr/cm2 | 238 uL/hr/cm2 | 142 uL/hr/cm2 | 5.81 | 8.61 | 121 uL/hr/cm2 | 6.16 | 121 uL/hr/cm2 | 246 uL/hr/cm2 | 1.01 | 79.1 uL/hr/cm2 | 162 uL/hr/cm2 | 1.29 | 11 | 114 uL/hr/cm2 | 229 uL/hr/cm2
2 | COc1ccnc(C[S@+]([O-])c2nc3cc(OC(F)F)ccc3[nH]2)c1OC | 0.99 | 92.5 uL/hr/cm2 | 120 uL/hr/cm2 | 253 uL/hr/cm2 | 130 uL/hr/cm2 | 8.06 | 15 | 130 uL/hr/cm2 | 1.63 | 121 uL/hr/cm2 | 255 uL/hr/cm2 | 1.01 | 109 uL/hr/cm2 | 136 uL/hr/cm2 | 1.07 | 7.44 | 123 uL/hr/cm2 | 224 uL/hr/cm2
